Entries after “also recorded” stand apart in the source; their conditions may differ.

Data on 2 molecules can be found in publication PMC5519669 (Forensic Toxicology, 2017).

Series [1] can be described thus: Clearance in rat liver microsome incubation. In kind it is in vitro ADME. As to conditions: for half-life at 1 µM / microsomal CLint at 1 µM: male, Sprague-Dawley, rat, pooled rat liver microsomes, pH 7.4; for Parent compound after incubation: rat liver microsome incubations, after 3 h incubations; for ER (extraction ratio) / CLH (estimated hepatic clearance) / CLint (estimated intrinsic clearance): rat liver microsomes; for CLH (estimated hepatic clearance): from CLint and liver blood flow; for CLint (estimated intrinsic clearance): scaled to whole-liver dimensions.

Series [2] can be described thus: Clearance in human liver microsome incubation. Format: in vitro ADME. As to conditions: for Parent compound after incubation: human liver microsome incubations, after 3 h incubations; for ER (extraction ratio) / CLH (estimated hepatic clearance) / CLint (estimated intrinsic clearance): human liver microsomes; for CLH (estimated hepatic clearance): from CLint and liver blood flow; for CLint (estimated intrinsic clearance): scaled to whole-liver dimensions.

Series [3] can be described thus: Rat plasma kinetics after intraperitoneal injection. In kind it is in vivo. As to conditions: for AUC(0-inf) / AUC(0-t) / Cmax / half-life: 3 mg/kg; for half-life: non-compartmental analysis; for Untransformed parent compound in plasma: 24 h post-dosing.
A further series concerns male rats. The series is described as follows: Rectal body temperature. Format: in vivo, rat. To be noted: 3 mg/kg i.p.; for Hypothermic effect compared to vehicle injection: 3 mg/kg; for Mean rectal body temperature versus vehicle: at 15 and 30 min and 1, 2, and 4 h post-injection. In a few lines:
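Male Long–Evans rats (49 days old, jugular-catheterised, n = 4/group) were housed singly in metabolic cages and given test compound i.p. at 3 mg/mL in 7.8% polysorbate 80/92.2% saline at 1 mL/kg, with a vehicle group. Rectal temperature was taken by digital thermometer 15 min pre-dose and 15, 30 min, 1, 2, 4, 8, 24 h post-dose. Analysis used mixed two-factor ANOVA, then Dunnett's tests versus vehicle per time point.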

[4] abbreviates: male, human, pooled human liver microsomes, pH 7.4.
[5] abbreviates: male, Long-Evans, rat, plasma, ip.
Setting [6] is: male, Long-Evans, rat, plasma, ip, Half-life, rat plasma, 3 mg/kg i.p.

Take `CC(C)(NC(=O)c1cn(CCCCCF)c2ccccc12)c1ccccc1` [5F-CUMYL-PICA, 1-(5-fluoropentyl)-N-(2-phenylpropan-2-yl)-1H-indole-3-carboxamide]: in series [1], the half-life at 1 µM worked out at 1.19 min, the microsomal CLint at 1 µM came to 580 µL/min/mg, the “Parent compound after incubation” value is “still detectible” and the “ER (extraction ratio)” value is recorded as 0.95. Further, in series [1], the “CLH (estimated hepatic clearance)” value is on record as 52.44 mL/min/kg body wt and the “CLint (estimated intrinsic clearance)” value is 1048.24 mL/min/kg body wt. In series [2], the “Parent compound after incubation” value was “still detectible”, the “ER (extraction ratio)” value was 0.96, the “CLH (estimated hepatic clearance)” value is given as 19.15 mL/min/kg body wt and the “CLint (estimated intrinsic clearance)” value is recorded as 453.05 mL/min/kg body wt. In series [2] (setting [4]), this molecule came in with a half-life at 1 µM of 1.77 min and a microsomal CLint at 1 µM of 390 µL/min/mg. For the same molecule, in series [3] (setting [5]), the AUC(0-inf) is 843 ng·h/mL, the AUC(0-t) worked out at 582 ng·h/mL and the Cmax amounted to 65.2 ng/mL. The half-life in series [3] (setting [6]) was 720 min. Further, in series [3] (rat plasma, 3 mg/kg i.p.), the “Untransformed parent compound in plasma” value was “detectible”. In the series on male rats, the “Hypothermic effect compared to vehicle injection” value is “produced hypothermic effects; also recorded: moderate hypothermic effects” and the “Mean rectal body temperature versus vehicle” value is “significant hypothermic effects”.
Consider `CCCCCn1cc(C(=O)NC(C)(C)c2ccccc2)c2ccccc21` [CUMYL-PICA, 1-pentyl-N-(2-phenylpropan-2-yl)-1H-indole-3-carboxamide], for which, in series [1], the half-life at 1 µM amounted to 2.24 min, the microsomal CLint at 1 µM turned out to be 310 µL/min/mg, the “Parent compound after incubation” value is given as “still detectible” and the “ER (extraction ratio)” value is 0.91. Besides, in series [1], the “CLH (estimated hepatic clearance)” value is on record as 50.22 mL/min/kg body wt and the “CLint (estimated intrinsic clearance)” value is on record as 556.88 mL/min/kg body wt. In addition, in series [2], the “Parent compound after incubation” value was “still detectible”, the “ER (extraction ratio)” value is 0.87, the “CLH (estimated hepatic clearance)” value is recorded as 17.43 mL/min/kg body wt and the “CLint (estimated intrinsic clearance)” value is reported as 135.46 mL/min/kg body wt. The molecule also displayed a half-life at 1 µM in series [2] (setting [4]) of 5.92 min. Also, in series [3] (setting [5]), the total exposure AUC(0-inf) stood at 1210 ng·h/mL, the AUC(0-t) was determined as 1090 ng·h/mL and the Cmax was determined as 130 ng/mL. In series [3] (setting [6]), the half-life is 420 min. Further, in series [3] (rat plasma, 3 mg/kg i.p.), the “CL/F (observed apparent clearance)” value turned out to be 43.31 mL/min/kg body wt, the half-life came out at 436 min and the “Untransformed parent compound in plasma” value is “detectible”. In addition, in the series with male rats, the “Hypothermic effect compared to vehicle injection” value is “produced hypothermic effects; also recorded: moderate hypothermic effects” and the “Mean rectal body temperature versus vehicle” value is on record as “significantly reduced”.
